Converted amounts (≈) assume the structure as drawn. The source made the active and inactive calls. No cut-off for these calls is given here.
Key:
[1] = test system: Prescottella equi; assay: Antibacterial activity against Rhodococcus equi W5234 harboring GyrA Ser83Arg mutation selected on 12 ug/ml of compound treated culture by broth microdilution method; assay type: functional; conditions: Rhodococcus (subgen. Prescottella) equi
How it was run: (§1)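 Mutants were selected by plating at least 1 × 10^10 cells, grown 48 h at 35°C in brain heart infusion broth, on ciprofloxacin-containing Columbia blood agar base for 4 days at 35°C. Each was confirmed by two passages at the selecting concentration and one drug-free passage. MIC was then read by broth microdilution in cation-supplemented Mueller-Hinton broth per CLSI M24-A. Each experiment was done twice.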

[2] = test system: Prescottella equi; assay: Antibacterial activity against Rhodococcus equi W5234 harboring GyrA Ser83Arg mutation selected on 16 ug/ml of compound treated culture by broth microdilution method; assay type: functional; conditions: Rhodococcus (subgen. Prescottella) equi; how it was run: as §1
[3] = test system: Prescottella equi; assay: Antibacterial activity against Rhodococcus equi ATCC 6939T isolated from lung abscess of horse; assay type: functional; conditions: Rhodococcus (subgen. Prescottella) equi
How it was run: (§2)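 Cells grown 48 h at 35°C with shaking in brain heart infusion broth, then resuspended. MIC by broth microdilution in cation-supplemented Mueller-Hinton broth per CLSI M24-A. For MIC99 and MPC, ≥1 × 10^10 cells were plated on Columbia blood agar base containing a range of ciprofloxacin concentrations and incubated 4 days at 35°C. Resistant-colony fraction relative to CFU on drug-free plates was plotted against concentration. Run twice.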

[4] = test system: Prescottella equi; assay: Antibacterial activity against Rhodococcus equi W5234 isolated from HIV-positive patient; assay type: functional; conditions: Rhodococcus (subgen. Prescottella) equi; how it was run: as §2
[5] = test system: Prescottella equi; assay: Antibacterial activity against Rhodococcus equi ATCC 6939T harboring GyrA Gly81Cys mutation selected on 4 ug/ml of compound treated culture by broth microdilution method; assay type: functional; conditions: Rhodococcus (subgen. Prescottella) equi; how it was run: as §1
[6] = test system: Prescottella equi; assay: Antibacterial activity against Rhodococcus equi ATCC 6939T harboring GyrB Asn464Asp mutation selected on 1 ug/ml of compound treated culture by broth microdilution method; assay type: functional, organism-based; how it was run: as §1
[7] = test system: Prescottella equi; assay: Antibacterial activity against Rhodococcus equi ATCC 6939T selected on 8 ug/ml of compound treated culture by broth microdilution method; assay type: functional, organism-based; how it was run: as §1
[8] = test system: Prescottella equi; assay: Antibacterial activity against Rhodococcus equi ATCC 6939T selected on 4 ug/ml of compound treated culture by broth microdilution method; assay type: functional; conditions: Rhodococcus (subgen. Prescottella) equi; how it was run: as §1
[9] = test system: Prescottella equi; assay: Antibacterial activity against Rhodococcus equi ATCC 6939T selected on 2 ug/ml of compound treated culture by broth microdilution method; assay type: functional; conditions: Rhodococcus (subgen. Prescottella) equi; how it was run: as §1
[10] = test system: Prescottella equi; assay: Antibacterial activity against Rhodococcus equi ATCC 6939T selected on 1 ug/ml of compound treated culture by broth microdilution method; assay type: functional; conditions: Rhodococcus (subgen. Prescottella) equi; how it was run: as §1
[11] = test system: Prescottella equi; assay: Antibacterial activity against Rhodococcus equi ATCC 6939T harboring GyrA Asp87Tyr mutation selected on 4 ug/ml of compound treated culture by broth microdilution method; assay type: functional, organism-based; how it was run: as §1
[12] = test system: Prescottella equi; assay: Antibacterial activity against Rhodococcus equi ATCC 6939T harboring GyrA Asp87His mutation selected on 6 ug/ml of compound treated culture by broth microdilution method; assay type: functional; conditions: Rhodococcus (subgen. Prescottella) equi; how it was run: as §1
[13] = test system: Prescottella equi; assay: Antibacterial activity against Rhodococcus equi ATCC 6939T harboring GyrA Asp87Asn mutation selected on 4 ug/ml of compound treated culture by broth microdilution method; assay type: functional, organism-based; how it was run: as §1
[14] = test system: Prescottella equi; assay: Antibacterial activity against Rhodococcus equi ATCC 6939T harboring GyrA Asp87Asn mutation selected on 6 ug/ml of compound treated culture by broth microdilution method; assay type: functional; conditions: Rhodococcus (subgen. Prescottella) equi; how it was run: as §1
[15] = test system: Prescottella equi; assay: Antibacterial activity against Rhodococcus equi ATCC 6939T harboring GyrA Asp87Asn mutation selected on 8 ug/ml of compound treated culture by broth microdilution method; assay type: functional; conditions: Rhodococcus (subgen. Prescottella) equi; how it was run: as §1
[16] = test system: Prescottella equi; assay: Antibacterial activity against Rhodococcus equi ATCC 6939T harboring GyrA Asp87Gly mutation selected on 4 ug/ml of compound treated culture by broth microdilution method; assay type: functional; conditions: Rhodococcus (subgen. Prescottella) equi; how it was run: as §1
[17] = test system: Prescottella equi; assay: Antibacterial activity against Rhodococcus equi ATCC 6939T harboring GyrA Asp87Gly mutation selected on 6 ug/ml of compound treated culture by broth microdilution method; assay type: functional; conditions: Rhodococcus (subgen. Prescottella) equi; how it was run: as §1
[18] = test system: Prescottella equi; assay: Antibacterial activity against Rhodococcus equi ATCC 6939T harboring GyrA Asp87Gly mutation selected on 8 ug/ml of compound treated culture by broth microdilution method; assay type: functional; conditions: Rhodococcus (subgen. Prescottella) equi; how it was run: as §1
[19] = test system: Prescottella equi; assay: Antibacterial activity against Rhodococcus equi ATCC 6939T harboring GyrA Ser83Ile mutation selected on 4 ug/ml of compound treated culture by broth microdilution method; assay type: functional, organism-based; how it was run: as §1
[20] = test system: Prescottella equi; assay: Antibacterial activity against Rhodococcus equi ATCC 6939T harboring GyrA Ser83Ile mutation selected on 8 ug/ml of compound treated culture by broth microdilution method; assay type: functional; conditions: Rhodococcus (subgen. Prescottella) equi; how it was run: as §1
[21] = test system: Prescottella equi; assay: Antibacterial activity against Rhodococcus equi ATCC 6939T harboring GyrA Ser83Ile mutation selected on 12 ug/ml of compound treated culture by broth microdilution method; assay type: functional; conditions: Rhodococcus (subgen. Prescottella) equi; how it was run: as §1
[22] = test system: Prescottella equi; assay: Antibacterial activity against Rhodococcus equi ATCC 6939T harboring GyrA Ser83Ile mutation selected on 16 ug/ml of compound treated culture by broth microdilution method; assay type: functional; conditions: Rhodococcus (subgen. Prescottella) equi; how it was run: as §1
[23] = test system: Prescottella equi; assay: Antibacterial activity against Rhodococcus equi ATCC 6939T harboring GyrA Ser83Arg mutation selected on 2 ug/ml of compound treated culture by broth microdilution method; assay type: functional, organism-based; how it was run: as §1
[24] = test system: Prescottella equi; assay: Antibacterial activity against Rhodococcus equi ATCC 6939T harboring GyrA Ser83Arg mutation selected on 4 ug/ml of compound treated culture by broth microdilution method; assay type: functional, organism-based; how it was run: as §1
[25] = test system: Prescottella equi; assay: Antibacterial activity against Rhodococcus equi ATCC 6939T harboring GyrA Ser83Arg mutation selected on 6 ug/ml of compound treated culture by broth microdilution method; assay type: functional, organism-based; how it was run: as §1

`O=C(O)c1cn(C2CC2)c2cc(N3CCNCC3)c(F)cc2c1=O` [CIPROFLOXACIN] showed an MIC [1] of 64 µg/mL (≈ 193 µM), an MIC [2] of 64 µg/mL (≈ 193 µM) and an MIC99 [3] of 0.42 µg/mL (≈ 1.27 µM). For the same compound, the MIC [4] was 0.5 µg/mL (≈ 1.51 µM), the MIC [5] was 8 µg/mL (≈ 24.1 µM) and the MIC [6] was “inactive”. The MIC [7] was “inactive”, the MIC [8] was 4 µg/mL (≈ 12.1 µM) and the MIC [9] was 2 µg/mL (≈ 6.04 µM). For the same compound, the MIC [10] was 1 µg/mL (≈ 3.02 µM), the MIC [11] was “inactive” and the MIC [12] was 16 µg/mL (≈ 48.3 µM). The MIC [13] was “inactive”, the MIC [14] was 16 µg/mL (≈ 48.3 µM) and the MIC [15] was 32 µg/mL (≈ 96.6 µM). For the same compound, the MIC [16] was 8 µg/mL (≈ 24.1 µM), the MIC [17] was 16 µg/mL (≈ 48.3 µM) and the MIC [18] was 16 µg/mL (≈ 48.3 µM). For the same compound, the MIC [19] was “inactive”, the MIC [20] was 32 µg/mL (≈ 96.6 µM) and the MIC [21] was 128 µg/mL (≈ 386 µM). For the same compound, the MIC [22] was 64 µg/mL (≈ 193 µM), the MIC [23] was “inactive” and the MIC [24] was “inactive”. The MIC [25] was “inactive”.
